{"data": "Published values of several laboratories", "read-out": "enzyme activity", "mode": "inhibitor", "INSR": "Insulin receptor (INSR, Homo sapiens, UniProt P06213)", "INSR phosphorylated": "Insulin receptor, phosphorylated (INSR, Homo sapiens, UniProt P06213)", "note": "Compare with care: the assays were run in different laboratories."}
{"target": "INSR", "technique": "radiometric", "tested at": "1 µM", "remaining activity": "108%", "SMILES": "CC(C)(C)c1nc(-c2cccc(NS(=O)(=O)c3c(F)cccc3F)c2F)c(-c2ccnc(N)n2)s1"}
{"target": "INSR", "technique": "radiometric", "tested at": "1 µM", "remaining activity": "98%", "SMILES": "COc1cc(Nc2cnc(C#N)c(O[C@H](C)CN(C)C)n2)ncc1-c1cnn(C)c1"}
{"target": "INSR", "tested at": "1 µM", "remaining activity": "102%", "SMILES": "CC(C)(O)[C@H]1CC[C@H](Nc2ccc3ncc(-c4cccc(C(F)(F)F)c4)n3n2)CC1"}
{"target": "INSR", "tested at": "10 µM", "remaining activity": "80%", "SMILES": "Oc1cccc(-c2nc(N3CCOCC3)c3oc4ncccc4c3n2)c1"}
{"target": "INSR", "technique": "radiometric", "tested at": "1 µM", "remaining activity": "103%", "SMILES": "Cc1cnc(NC2CCOCC2)nc1-n1cnc(C(=O)NC(CN)c2cc(F)cc(Cl)c2)c1 (stereo not drawn)"}
{"target": "INSR", "tested at": "0.1 µM", "remaining activity": "132%", "SMILES": "Cc1[nH]c(/C=C2\\C(=O)Nc3ccc(F)cc32)c(C)c1C(=O)N[C@H]1CCN(C(=O)N(C)C)C1"}
{"target": "INSR phosphorylated", "tested at": "10 µM", "remaining activity": "95%", "SMILES": "CCN(CC)c1ccc(C2=NNC(=O)CC2C)cc1[N+](=O)[O-] (stereo not drawn)"}
{"target": "INSR", "tested at": "10 µM", "remaining activity": "88%", "SMILES": "Nc1nc(Nc2ccccc2)sc1C(=O)c1c(F)cccc1F"}
{"target": "INSR phosphorylated", "tested at": "1 µM", "remaining activity": "100%", "SMILES": "COc1cc(Cl)c(C(=O)N[C@@H](CN[C@H]2CC[C@@H](N)CC2)Cc2ccc(C#N)cc2)cc1-c1ccc(CN[C@H](C)c2ccc(C)cc2)o1"}
{"target": "INSR", "tested at": "10 µM", "remaining activity": "85.5%", "SMILES": "Cc1sc(C(=O)NC2COC2)cc1-n1cc(NC(=O)Nc2c(F)cccc2Cl)cn1"}
{"target": "INSR", "tested at": "10 µM", "remaining activity": "101%", "SMILES": "CCCOc1ccc(OC)c(F)c1C(=O)c1ccc(C(=O)N[C@@H]2CNC[C@H]2NC(=O)c2ccc3[nH]ncc3c2)cc1"}
{"target": "INSR", "tested at": "10 µM", "remaining activity": "93%", "SMILES": "CC(C)(C)C(=O)c1sc(NC2CCCCC2)nc1N"}
